Laboratory results: ChEMBL document CHEMBL1142895, “Discovery of a new insecticide lead by optimizing a target-diverse scaffold: tetrazolinone derivatives” (2007)
Calls of active or inactive are those of the source. No cut-off for these calls is given here.

Experiments:
Triticum aestivum [1] = assay: Inhibition of stem growth of Triticum aestivum at 100 mg/L; format: functional
Outline: (§1)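 Seeds of each species were grown in Petri dishes with 10 seeds per dish, at 28 °C, 70–80% RH, 16:8 h light:dark photoperiod and 3000 lx light for 5 days. Root and stem lengths were measured for the 10 seeds and averaged. Each test and its controls were run in three replicates, and the data were given probit analysis.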

Triticum aestivum [2] = assay: Inhibition of root growth of Triticum aestivum at 100 mg/L; format: functional; outline: as §1
Echinochloa crus-galli [3] = assay: Inhibition of stem growth of Echinochloa crus-galli at 100 mg/L; format: functional; outline: as §1
Echinochloa crus-galli [4] = assay: Inhibition of root growth of Echinochloa crus-galli at 100 mg/L; format: functional; outline: as §1
Sorghum bicolor [5] = assay: Inhibition of stem growth of Sorghum bicolor at 100 mg/L; format: functional; outline: as §1
Sorghum bicolor [6] = assay: Inhibition of root growth of Sorghum bicolor at 100 mg/L; format: functional; outline: as §1
[7] = tested on: Brassica rapa subsp. oleifera; assay: Inhibition of stem growth of Brassica campestris at 100 mg/L; format: functional; outline: as §1
[8] = tested on: Brassica rapa subsp. oleifera; assay: Inhibition of root growth of Brassica campestris at 100 mg/L; format: functional; outline: as §1
Radish [9] = assay: Inhibition of stem growth of Raphanus sativus at 100 mg/L; format: functional; outline: as §1
Radish [10] = assay: Inhibition of root growth of Raphanus sativus at 100 mg/L; format: functional; outline: as §1
Cucumis sativus [11] = assay: Inhibition of stem growth of Cucumis sativus at 100 mg/L; format: functional; outline: as §1
Cucumis sativus [12] = assay: Inhibition of root growth of Cucumis sativus at 100 mg/L; format: functional; outline: as §1
Aphis = assay: Insecticidal activity against Aphis medicagini at 250 mg/L; format: functional
Outline: (§2)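 Groups of 10 of each species were placed in glass Petri dishes and sprayed with test solution using a Potter sprayer. After air-drying, they were held under normal rearing conditions. Mortality at 72 h was taken from the number and size of live larvae relative to untreated controls.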

Triticum aestivum [13] = assay: Herbicidal activity against Triticum aestivum at 450 g ai/ha in greenhouse in vivo test; format: functional, organism-based
Echinochloa crus-galli [14] = assay: Herbicidal activity against Echinochloa crus-galli at 450 g ai/ha in greenhouse in vivo test; format: functional, organism-based
Sorghum bicolor [15] = assay: Herbicidal activity against Sorghum bicolor at 450 g ai/ha in greenhouse in vivo test; format: functional, organism-based
[16] = tested on: Brassica rapa subsp. oleifera; assay: Herbicidal activity against Brassica campestris at 450 g ai/ha in greenhouse in vivo test; format: functional, organism-based
Radish [17] = assay: Herbicidal activity against Raphanus sativus at 450 g ai/ha in greenhouse in vivo test; format: functional, organism-based
Cucumis sativus [18] = assay: Herbicidal activity against Cucumis sativus at 450 g ai/ha in greenhouse in vivo test; format: functional, organism-based
Tetranychus cinnabarinus = assay: Insecticidal activity against Tetranychus cinnabarinus at 250 mg/L; format: functional; outline: as §2

Row | Compound | inhibition at 100 µg/mL (Triticum aestivum [1]) [%] | inhibition at 100 µg/mL (Triticum aestivum [2]) [%] | inhibition at 100 µg/mL (Echinochloa crus-galli [3]) [%] | inhibition at 100 µg/mL (Echinochloa crus-galli [4]) [%] | inhibition at 100 µg/mL (Sorghum bicolor [5]) [%] | inhibition at 100 µg/mL (Sorghum bicolor [6]) [%] | inhibition at 100 µg/mL [7] [%] | inhibition at 100 µg/mL [8] [%] | inhibition at 100 µg/mL (Radish [9]) [%] | inhibition at 100 µg/mL (Radish [10]) [%] | inhibition at 100 µg/mL (Cucumis sativus [11]) [%] | inhibition at 100 µg/mL (Cucumis sativus [12]) [%] | Activity (Aphis) [%] | Activity (Triticum aestivum [13]) | Activity (Echinochloa crus-galli [14]) | Activity (Sorghum bicolor [15]) | Activity [16] | Activity (Radish [17]) | Activity (Cucumis sativus [18]) | Activity (Tetranychus cinnabarinus) [%]
1 | C=CCSc1nnc(Cn2nnn(-c3ccc(Cl)cc3)c2=O)s1 | 40 | 50 | 70 | 60 | 0 | 60 | 40 | 60 | 40 | 40 | 0 | 0 | 0 | inactive | inactive | inactive | inactive | inactive | inactive | 72.9
2 | O=c1n(Cc2nnc(SCc3ccccc3)s2)nnn1-c1ccc(Cl)cc1 | 60 | 60 | 70 | 60 | 70 | 60 | 50 | 60 | 40 | 60 | 60 | 60 | 5.7 | inactive | inactive | inactive | inactive | inactive | inactive | 2.9
3 | CCOC(=O)C(C)Sc1nnc(Cn2nnn(-c3ccc(Cl)cc3)c2=O)s1 (stereo not given) | 50 | 70 | 40 | 50 | 70 | 80 | 80 | 85 | 50 | 80 | 60 | 60 | 0 | inactive | inactive | inactive | inactive | inactive | inactive | 0
4 | CCOC(=O)C(C)Sc1nnc(Cn2nnn(-c3ccc(Cl)cc3)c2=O)o1 (stereo not given) | 0 | 0 | 0 | 0 | 0 | 0 | 60 | 80 | 0 | 0 | 0 | 0 | 8.3 | inactive | inactive | inactive | inactive | inactive | inactive | 0
5 | CCSc1nnc(Cn2nnn(-c3ccc(Cl)cc3)c2=O)s1 | 40 | 50 | 70 | 60 | 60 | 70 | 60 | 60 | 40 | 50 | 30 | 0 | 82.5 | inactive | inactive | inactive | inactive | inactive | inactive | 5.7
6 | O=c1n(Cc2cccc(Cl)c2)nnn1-c1ccc(Cl)cc1 | 0 | 0 | 0 | 0 | 0 | 0 | 0 | 0 | 0 | 0 | 0 | 0 | 0 | inactive | inactive | inactive | inactive | inactive | inactive | 0
7 | CCCCCCSc1nnc(Cn2nnn(-c3ccc(Cl)cc3)c2=O)s1 | 30 | 0 | 0 | 0 | 40 | 60 | 40 | 70 | 30 | 40 | 0 | 0 | 0 | inactive | inactive | inactive | inactive | inactive | inactive | 4.3
8 | O=c1n(Cc2nnc(SCc3cccc(F)c3)s2)nnn1-c1ccc(Cl)cc1 | 70 | 40 | 70 | 50 | 40 | 40 | 0 | 40 | 50 | 50 | 30 | 30 | 0 | inactive | inactive | inactive | inactive | inactive | inactive | 2.9
9 | O=c1n(Cc2ccc(Br)cc2)nnn1-c1ccc(Cl)cc1 | 30 | 0 | 0 | 0 | 0 | 0 | 0 | 0 | 0 | 0 | 0 | 0 | 13.3 | inactive | inactive | inactive | inactive | inactive | inactive | 0
10 | Cc1ccccc1CSc1nnc(Cn2nnn(-c3ccc(Cl)cc3)c2=O)s1 | 60 | 60 | 70 | 60 | 30 | 0 | 30 | 50 | 40 | 40 | 0 | 0 | 0 | inactive | inactive | inactive | inactive | inactive | inactive | 0
